{"source": "paper PMC7729387", "about": "(Journal of Antimicrobial Chemotherapy, 2020)", "key": {"[1]": {"tested_on": "A/WSN/33 (H1N1) strain", "type": "in vivo, influenza A(H1N1) virus (BALB/c mice)"}, "[2]": {"test": "PK of baloxavir acid after oral baloxavir marboxil in A/WSN/33-infected mice", "type": "in vivo, BALB/c mice", "summary_of_the_method": "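A/WSN/33-infected BALB/c mice each received a single oral dose of the prodrug at 0.5, 1.5, 5, 15 or 50 mg/kg. Blood was taken at 0.5–12 h, three mice per dose per timepoint. Plasma active acid and prodrug were measured by LC-MS/MS.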"}, "[3]": {"test": "PK of baloxavir acid after subcutaneous baloxavir acid in A/WSN/33-infected mice", "type": "in vivo, BALB/c mice", "settings": "sc baloxavir acid 0.125, 0.5, 2 and 8 mg/kg"}, "[4]": {"tested_on": "A/WSN/33 (H1N1) strain", "test": "PK/PD analysis, sigmoid Emax model", "type": "in vivo, influenza A(H1N1) virus (BALB/c mice)", "settings": "for E max (estimate) / E 0 (estimate): y = virus titre (log10 TCID50/mL)", "summary_of_the_method": "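A/WSN/33-infected BALB/c mice were dosed subcutaneously from day 5 at 0.0625–8 mg/kg q24h, q12h or q6h for 1 day, five per group, in Tween 80/copolymer carbonate vehicle at pH ~9. Lung titres were read 24 h later by MDCK TCID50. PK parameters came from mean plasma levels after single 0.125–8 mg/kg doses, scaled for 0.0625–4 mg/kg. A sigmoid Emax model was fitted to individual-mouse titres and judged by adjusted R².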"}, "[5]": {"tested_on": "A/WSN/33 (H1N1) strain", "test": "PK/PD analysis, linear model", "type": "in vivo, influenza A(H1N1) virus (BALB/c mice)", "settings": "y = virus titre (log10 TCID50/mL)"}, "[6]": {"settings": "humans; single-dose oral baloxavir marboxil; cited from earlier work"}, "[7]": {"tested_on": "type A and type B virus strains", "settings": "cited from earlier work"}, "[8]": {"tested_on": "type A and type B virus strains", "settings": "plaque-reduction assay; cited from earlier work"}, "[9]": {"tested_on": "A/Osaka/129/2009 (H1N1pdm09)", "design": "species or system influenza A(H1N1)pdm09 virus (BALB/c mice)", "settings": "mouse, in vivo, po, 5 mg/kg"}, "[10]": {"tested_on": "A/Hong Kong/8/68 (H3N2)", "type": "in vivo, influenza A(H3N2) virus (BALB/c mice)", "settings": "oral 15 mg/kg twice daily"}, "[11]": {"tested_on": "B/Hong Kong/5/72", "type": "in vivo, influenza type B virus (BALB/c mice)", "settings": "oral 15 mg/kg twice daily"}, "[12]": {"tested_on": "influenza virus", "settings": "cited from earlier work"}, "[13]": {"tested_on": "influenza A virus", "settings": "10 mg/kg, q24h daily, nude mice; cited from earlier work"}, "[14]": {"settings": "BXA in plasma, oral BXM 0.5 mg/kg"}, "[15]": {"settings": "BXA in plasma, oral BXM 1.5 mg/kg"}, "[16]": {"settings": "BXA in plasma, oral BXM 5 mg/kg"}, "[17]": {"settings": "BXA in plasma, oral BXM 15 mg/kg"}, "[18]": {"settings": "BXA in plasma, oral BXM 50 mg/kg"}, "[19]": {"settings": "[…], 24 h after initial dosing, 15 mg/kg"}, "[20]": {"settings": "24 h after single-dose oral treatment, patients with uncomplicated influenza, ref Phase 3 baloxavir marboxil studies"}}, "note": "Where two headings read alike, the source gives them in different places.", "data": [{"smiles": "O=C1c2c(O)c(=O)ccn2N([C@@H]2c3ccccc3SCc3c2ccc(F)c3F)[C@@H]2COCCN12", "note": "[baloxavir acid]", "values": [{"measurement": "virus titres versus vehicle or oseltamivir phosphate 5 eq mg/kg, q12h", "setting": "[1]; […], 24 h post-treatment initiation, all groups", "value": "numerically lower"}, {"measurement": "plasma exposure versus dose", "setting": "[2]; BXA in plasma after oral baloxavir marboxil 0.5–50 mg/kg", "value": "increased dose proportionally up to 15 mg/kg"}, {"measurement": "AUC0–12", "setting": "[2]; [14]", "value": 22.0, "unit": "ng·h/mL"}, {"measurement": "AUC0–∞", "setting": "[2]; [14]", "value": 22.7, "unit": "ng·h/mL"}, {"measurement": "C max", "setting": "[2]; [14]", "value": 5.05, "unit": "ng/mL"}, {"measurement": "T max", "setting": "[2]; [14]", "value": 1.00, "unit": "h"}, {"measurement": "t ½,z", "setting": "[2]; BXA in plasma, oral BXM 0.5 mg/kg, t½,4–10 h", "value": 2.24, "unit": "h"}, {"measurement": "AUC0–12", "setting": "[2]; [15]", "value": 62.6, "unit": "ng·h/mL"}, {"measurement": "AUC0–∞", "setting": "[2]; [15]", "value": 66.1, "unit": "ng·h/mL"}, {"measurement": "C max", "setting": "[2]; [15]", "value": 14.3, "unit": "ng/mL"}, {"measurement": "T max", "setting": "[2]; [15]", "value": 1.00, "unit": "h"}, {"measurement": "t ½,z", "setting": "[2]; BXA in plasma, oral BXM 1.5 mg/kg, t½,6–12 h", "value": 2.56, "unit": "h"}, {"measurement": "AUC0–12", "setting": "[2]; [16]", "value": 242, "unit": "ng·h/mL"}, {"measurement": "AUC0–∞", "setting": "[2]; [16]", "value": 252, "unit": "ng·h/mL"}, {"measurement": "C max", "setting": "[2]; [16]", "value": 45.7, "unit": "ng/mL"}, {"measurement": "T max", "setting": "[2]; [16]", "value": 0.500, "unit": "h"}, {"measurement": "t ½,z", "setting": "[2]; BXA in plasma, oral BXM 5 mg/kg, t½,6–12 h", "value": 2.45, "unit": "h"}, {"measurement": "AUC0–12", "setting": "[2]; [17]", "value": 648, "unit": "ng·h/mL"}, {"measurement": "AUC0–∞", "setting": "[2]; [17]", "value": 670, "unit": "ng·h/mL"}, {"measurement": "C max", "setting": "[2]; [17]", "value": 175, "unit": "ng/mL"}, {"measurement": "T max", "setting": "[2]; [17]", "value": 0.500, "unit": "h"}, {"measurement": "t ½,z", "setting": "[2]; BXA in plasma, oral BXM 15 mg/kg, t½,6–12 h", "value": 2.26, "unit": "h"}, {"measurement": "AUC0–12", "setting": "[2]; [18]", "value": 1580, "unit": "ng·h/mL"}, {"measurement": "AUC0–∞", "setting": "[2]; [18]", "value": 1690, "unit": "ng·h/mL"}, {"measurement": "C max", "setting": "[2]; [18]", "value": 284, "unit": "ng/mL"}, {"measurement": "T max", "setting": "[2]; [18]", "value": 2.00, "unit": "h"}, {"measurement": "t ½,z", "setting": "[2]; BXA in plasma, oral BXM 50 mg/kg, t½,6–12 h", "value": 3.14, "unit": "h"}, {"measurement": "t½,z (half-life in mouse plasma)", "setting": "[2]; BXA in plasma, oral baloxavir marboxil 0.5–50 mg/kg, range over doses", "value": "2.24 to 3.14", "unit": "h"}, {"measurement": "plasma concentration versus dose", "setting": "[3]", "value": "increased dose proportionally from 0.125 to 8 mg/kg"}, {"measurement": "E max (estimate)", "setting": "[4]; x = AUC0–24 (ng·h/mL)", "value": 1.091}, {"measurement": "EC50 (estimate)", "setting": "[4]; x = C 24", "value": 4.767, "unit": "ng/mL"}, {"measurement": "E 0 (estimate)", "setting": "[4]; x = C 24 (ng/mL)", "value": 3.928}, {"measurement": "E max (estimate)", "setting": "[4]; x = C 24 (ng/mL)", "value": 1.499}, {"measurement": "EC50 (estimate)", "setting": "[4]; x = C max", "value": 42.528, "unit": "ng/mL"}, {"measurement": "E 0 (estimate)", "setting": "[4]; x = C max (ng/mL)", "value": 3.806}, {"measurement": "E max (estimate)", "setting": "[4]; x = C max (ng/mL)", "value": 1.022}, {"measurement": "EC50 (estimate)", "setting": "[4]; x = C τ", "value": 4.108, "unit": "ng/mL"}, {"measurement": "E 0 (estimate)", "setting": "[4]; x = C τ (ng/mL)", "value": 3.958}, {"measurement": "E max (estimate)", "setting": "[4]; x = C τ (ng/mL)", "value": 1.554}, {"measurement": "E 0 (estimate)", "setting": "[4]; x = T >50 (h)", "value": 3.588}, {"measurement": "E max (estimate)", "setting": "[4]; x = T >50 (h)", "value": 1.913}, {"measurement": "E 0 (estimate)", "setting": "[5]; x = T >2 (h)", "value": 5.141}, {"measurement": "E 0 (estimate)", "setting": "[5]; x = T >10 (h)", "value": 4.095}, {"measurement": "E 0 (estimate)", "setting": "[5]; x = T >50 (h)", "value": 3.569}, {"measurement": "half-life in plasma compared with that in mice", "setting": "[6]", "value": "> 10", "unit": "fold"}, {"measurement": "inhibitory values, type A more potent than type B virus strains", "setting": "[7]", "value": "4- to 5 fold"}, {"measurement": "inhibitory values, type A more potent than type B virus strains", "setting": "[8]", "value": "6- to 12 fold"}]}, {"smiles": "COC(=O)OCOc1c2n(ccc1=O)N([C@@H]1c3ccccc3SCc3c1ccc(F)c3F)[C@@H]1COCCN1C2=O", "note": "[baloxavir marboxil]", "values": [{"measurement": "virus titres declined compared with oseltamivir phosphate 5 or 50 eq mg/kg, q12h", "setting": "[1]; [19]", "value": 2, "unit": "log10 TCID50/mL"}, {"measurement": "virus titres declined compared with vehicle", "setting": "[1]; [19]", "value": "> 3", "unit": "log10 TCID50/mL"}, {"measurement": "virus titres compared with the clinically equivalent or higher dose of oseltamivir phosphate", "setting": "[1]; mouse, in vivo, po, 1.5 mg/kg", "value": "significantly reduced virus titres"}, {"measurement": "Lung virus titres versus each NAI or favipiravir", "setting": "[1]; mouse, in vivo, po, 5 mg/kg", "value": "significantly lower"}, {"measurement": "decrease in virus titre compared with oseltamivir phosphate at 5 eq mg/kg", "setting": "[1]; oral 15 mg/kg twice daily", "value": 2.64, "unit": "log10 TCID50/mL"}, {"measurement": "virus titre reduction in mice infected with the H1N1pdm09 strain", "setting": "[9]", "value": "≥ 100", "unit": "fold"}, {"measurement": "decrease in virus titre compared with oseltamivir phosphate at 5 eq mg/kg", "setting": "[10]", "value": 2.16, "unit": "log10 TCID50/mL"}, {"measurement": "decrease in virus titre compared with oseltamivir phosphate at 5 eq mg/kg", "setting": "[11]", "value": 0.97, "unit": "log10 TCID50/mL"}, {"measurement": "baloxavir marboxil in plasma", "setting": "[2]; after oral baloxavir marboxil, data not shown", "value": "undetectable in almost all infected mice"}, {"measurement": "greater viral load reduction than after oseltamivir phosphate", "setting": "[12]; [20]", "value": 2.0, "unit": "log10 TCID50/mL"}, {"measurement": "greater viral load reduction than after placebo", "setting": "[12]; [20]", "value": 3.5, "unit": "log10 TCID50/mL"}, {"measurement": "Symptom resolution", "setting": "[12]; type A virus infections", "value": "faster with baloxavir marboxil than placebo, but not oseltamivir phosphate"}, {"measurement": "clearance of virus from the respiratory organs", "setting": "[13]", "value": "did not clear the virus from the respiratory organs"}]}, {"smiles": "CCOC(=O)C1=C[C@@H](OC(CC)CC)[C@H](NC(C)=O)[C@@H](N)C1", "note": "[oseltamivir phosphate, reference compound]", "values": [{"measurement": "reduction in virus titres compared with vehicle", "setting": "[1]; mouse, in vivo", "value": "0.5–1 log10"}]}]}
